Vif imaging – HIV Vif inhibition; hit rate 0.35% among 340,000; HEK293T cells, Vif self-association by quenched fluorescence, imaging, 24 h; AID 602346; inhibition, % at 7.49 µM; in the data active means inhibition above about 50%, passing the limit was not always enough
HIV Env fusion – HIV envelope-mediated fusion inhibition; hit rate 1.1% among 360,000; HeLa-JRFL Env/CEM21 cell fusion, luciferase; inhibition, % at 12.3 µM;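 active means mean replicate inhibition score of at least 50 and every replicate individually at or above 50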
Ecoli rRNA inh – inhibits bacterial ribosomal RNA function over humanized ribosomes. E. coli WT GFP vs humanized-ribosome RFP mutants, fluorescence, 24 h; stronger effect = lower value; DMSO median 0, no signal -100. GFP signal change (wild-type ribosome), % (test concentration not listed). hit rate 1.6% among 350,000. AID 720706;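 active means significant combined selectivity score with lowered wild-type GFP, culture density cut under 30%, mutant RFP and density less affected; inactive means any of these conditions unmet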
S100A4 MyoIIA – inhibitors of human S100A4 binding to myosin IIA peptide; P26447; inhibition, % at 10.7 µM; S100A4/TAMRA-MyoIIA peptide fluorescence polarization; hit rate 0.14% among 360,000;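 active means mean inhibition of at least 70% across replicates, with every replicate also reaching that level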
Target sequence (P26447 whole entry, looked up): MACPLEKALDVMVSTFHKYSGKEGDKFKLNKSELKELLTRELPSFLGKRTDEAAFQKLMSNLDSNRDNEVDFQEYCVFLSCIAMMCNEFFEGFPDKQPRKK
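Test system: S100A4 monomer protein; Medium: HEPES pH 7.2 with CaCl2, KCl, NaCl, DTT, Triton; Probe or stimulus: TAMRA-labelled myosin IIA heavy-chain peptide probe, 5 nM; Doses: one dose per compound; Times: polarization read 5 min after assay mix addition, stable 5–60 min; Benchmarks: neutral control DMSO, positive control TFP.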
FN deposition inh – fibronectin deposition inhibition. AH1F fibroblasts, Alexa488-fibronectin deposition fluorescence, overnight. inhibition, % at 12.6 µM. hit rate 0.086% among 350,000. AID 743247;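 active means mean inhibition across replicates of 30% or more, regardless of how many single replicates reach that level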
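test system = AH1F fibroblasts assembling fluorescent fibronectin matrix | quantity = 10000 AH1F cells per well | buffer or medium = DMEM plus 2% serum, read in PBS | doses = single dose, pinned | incubation = 1 h cell attachment, overnight exposure to compound and label | detection = fluorescence at 485 nm excitation, 525 nm emission | read-out basis = inhibition from reduced deposited-fibronectin fluorescence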
miR122 inh – blocks miR-122 activity in Huh7 sensor cells | Huh7 miR-122 Renilla luciferase sensor, 48 h; neutral wells = 0, positive control = 100 | activation (reporter increase), % at 12.5 µM | hit rate 0.3% among 340,000;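 active means mean replicate activation score at least 90 and every replicate individually at or above 90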;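 further: higher luciferase means less miR-122 activity so hits act as miR-122 inhibitors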
Numbers stand for hits; . = inactive; / = no result given; [ ] = remark or other dose. Rows were chosen to be rich in hits. Some 2.6% of all compounds tested hit in one or more screens of this group.

SMILES	Vif imaging	HIV Env fusion	Ecoli rRNA inh	S100A4 MyoIIA	FN deposition inh	miR122 inh
CCOc1ccc(N(CC(=O)NC(C(C)C)C(C)C)S(=O)(=O)c2ccc(OC)c(OC)c2)cc1	.	.	-30.0	.	.	/
C[C@H](CO)N1C[C@H](C)[C@@H](CN(C)S(=O)(=O)c2ccc(F)cc2)OCCCC[C@H](C)Oc2ccc(NC(=O)Nc3ccc(C(F)(F)F)cc3)cc2C1=O	/	57[16.7 µM]	.	.	.	.
Cc1cc(C)cc(Oc2cc(NC(=O)c3cn(C)nc3C)cc([N+](=O)[O-])c2)c1	/	59	/	/	.	.
COc1ccccc1/C=C/C=O	/	.	/	.	/	/
O=C(O)C[C@@H]1C=C[C@H](NC(=O)Nc2ccccc2)[C@@H](CO)O1	/	.	.	.	.	/
COc1ccc(S(=O)(=O)Nc2ccccc2OC)cc1C	.	.	/	/	.	.
O=C(COc1ccc(S(=O)(=O)N2CCOCC2)cc1)NC1CC1	52	.	.	.	.	/
CC1CCc2nc3ccccc3c(C(=O)OCC(=O)NC3CCS(=O)(=O)C3)c2C1 (stereo unspecified)	.	.	-29	.	.	/
CCN(CC)c1ccc(C(=C2C=CC(=[N+](CC)CC)C=C2)c2ccc(N(CC)CC)cc2)cc1	.	62	/	.	60	.
CCC(=O)N1[C@@H]2c3cccc(=O)n3C[C@H]1[C@H](CO)[C@H]2C(=O)NCc1ccccc1	/	/	.	.	/	.
C[C@@H]1CCCCO[C@H](CN(C)Cc2ccc(C(F)(F)F)cc2)[C@@H](C)CN([C@@H](C)CO)C(=O)c2cc(NC(=O)C3CCCCC3)ccc2O1	/	.	.	/	/	.
Cc1cccc(Cn2cnc3c(nnn3Cc3ccc(Cl)cc3)c2=O)c1	.	60	/	/	.	.
COc1cccc(/C=N/NC(=O)CNC(=O)C2COc3ccccc3O2)c1O (stereo unspecified)	.	.	-19.7	.	.	/
C[C@H](CO)N1C[C@H](C)[C@H](CN(C)Cc2ccc(C(=O)Nc3ccccc3N)cc2)Oc2ccc(N(C)C)cc2CC1=O	/	.	.	.	.	355.3[16.7 µM]
CSc1sc(C(=O)O)c(C)c1C(C)=O	56	/	/	/	/	.
C[C@@H]1CCCCO[C@@H](CN(C)CC2CCCCC2)[C@@H](C)CN([C@H](C)CO)C(=O)c2cc(NC(=O)Nc3cccc4ccccc34)ccc2O1	/	.	.	.	/	.
CCCC#Cc1ccc2c(c1)O[C@H](CN(C)C(=O)c1ccccn1)[C@@H](C)CN([C@H](C)CO)S2(=O)=O	/	.	.	.	.	128[16.7 µM]
CCc1ccc([C@H]2[C@@H]3C(=O)C[C@@H]4C(=O)N(Cc5ccccc5)C(=O)[C@@H]4[C@@H]3CN2S(=O)(=O)c2ccc(C)cc2)cc1	/	71	.	.	.	.
CCCCCc1cc(=O)oc2c(C(CCN3CCCCC3)c3ccc(OC)cc3)c(OC)cc(OC)c12 (stereo unspecified)	.	.	.	.	.	.
CCOc1ccc(N=C2NC(=O)S/C2=C\c2ccc(N(C)C)cc2)cc1	148	.	/	/	.	.
COc1ccc(N2CC(C(=O)Nc3nc4ccc(F)cc4s3)CC2=O)c(OC)c1 (stereo unspecified)	.	.	-30	.	.	/
Cn1c(/C=C/c2ccccc2)nc2ccccc21	.	.	-24.1	.	.	/
CCCn1c(Nc2nc3ccccc3n2C)nc2ccccc21	.	140.2	/	/	.	.
COc1ccc(CCN2C(=O)c3[nH]nc(-c4ccccc4O)c3C2c2ccccc2)cc1OC (stereo unspecified)	.	147	/	/	.	.
C[C@@H]1CN([C@H](C)CO)C(=O)c2cccc(NC(=O)Nc3ccc4c(c3)OCO4)c2O[C@H]1CN(C)Cc1ccc(Cl)c(Cl)c1	/	/	.	.	/	.
SMILES	Vif imaging	HIV Env fusion	Ecoli rRNA inh	S100A4 MyoIIA	FN deposition inh	miR122 inh
CCOC(=O)N1CCN(S(=O)(=O)c2ccc(C)c(C)c2C)CC1	.	/	/	/	/	.
C[C@@H]1CCCCO[C@@H](CN(C)S(=O)(=O)c2ccc(F)cc2)[C@H](C)CN([C@H](C)CO)C(=O)c2cc(NC(=O)Nc3ccc(C(F)(F)F)cc3)ccc2O1	/	68[16.7 µM]	.	.	.	.
O=CNc1ccc2c3c(cccc13)-c1ccccc1-2	56	.	.	.	.	.
C[C@H](CO)N1C[C@H](C)[C@H](CN(C)C(=O)CN2CCOCC2)Oc2ncc(C#CCN(C)C)cc2C1=O	/	.	.	.	.	.
CC1(C(=O)NCCc2c[nH]c3ccccc23)CCN1CC1CCCCC1 (stereo unspecified)	.	.	-23	.	.	.
CCOC(=O)c1c(CSc2ccccc2)n(C)c2cc(Br)c(O)c(CN(C)C)c12	.	67	.	.	.	.
Cc1cccc(NC(=O)CSCC(=O)Nc2cc(Cl)ccc2N2CCOCC2)c1	.	72	.	.	/	.

Compound activity as filed in PubChem BioAssay.
